Key:
NCI-H630 [1] = assay: Cytotoxicity against human NCI-H630 cells after 5 days by SRB assay; format: functional, cell-based; conditions: NCI-H630, 120 h
Summary of the method: (§1)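 Cells grown in phenol-red-free RPMI-1640 with 10% dialyzed FBS and no antibiotics, at 37 °C and 5% CO₂. H630-1 was kept in 1 µM 5-FU until 1 week before use. Compounds were dried from EtOH (10× final) into wells, in duplicate or quadruplicate. Seeding per well: H630 2×10³, H630-1 4×10³, PC3 2×10³. After 5 days, cells were TCA-fixed, stained with 0.4% SRB, dye dissolved in Tris, OD570 read.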

Pseudomonas aeruginosa [2] = assay: Toxicity assessed as activation of quorum sensing signalling in Pseudomonas aeruginosa MW1 carrying (lasI-,rhlI-) pUM15 containing rsa::gfp fusion gene at 33 uM by LasR-dependent green fluorescence protein reporter assay; format: organism-based; conditions: in vivo
NCI-H630 [3] = assay: Cytotoxicity against 5FU-resistant human NCI-H630 cells after 5 days by SRB assay; format: functional, cell-based; conditions: NCI-H630, 120 h; summary of the method: as §1
PC-3 = assay: Cytotoxicity against human PC3 cells after 5 days by SRB assay; format: functional, cell-based; conditions: PC-3, 120 h; summary of the method: as §1
Pseudomonas aeruginosa [4] = assay: Toxicity assessed as activation of quorum sensing signalling in Pseudomonas aeruginosa MW1 carrying (lasI-,rhlI-) pUM15 containing rsa::gfp fusion gene at 0.3 uM by LasR-dependent green fluorescence protein reporter assay; format: organism-based; conditions: in vivo

SMILES	IC50 (NCI-H630 [1])	Activity (Pseudomonas aeruginosa [2])	IC50 (NCI-H630 [3])	IC50 (PC-3)	Activity (Pseudomonas aeruginosa [4])
O=C(CCCCCCCCCc1ccccc1)CC(=O)N[C@H]1CCOC1=O	16 µM	Non-toxic	13 µM	4 µM	–
O=C(CCCCCCCc1ccccc1)CC(=O)N[C@H]1CCOC1=O	42 µM	–	10 µM	2 µM	–
O=C(CCCCCCCCCCCc1ccccc1)CC(=O)N[C@H]1CCOC1=O	33 µM	Non-toxic	27 µM	4 µM	–
O=C(CCCCCc1ccccc1)CC(=O)N[C@H]1CCOC1=O	44 µM	–	24 µM	9 µM	–
O=C(CCCCCCc1ccccc1)CC(=O)N[C@H]1CCOC1=O	65 µM	–	27 µM	9 µM	–
O=C(CCCCCCCCCCc1ccccc1)N[C@H]1CCOC1=O	70 µM	–	66 µM	66 µM	–
O=C(CCCc1ccccc1)N[C@H]1CCOC1=O	> 100 µM	–	> 100 µM	> 100 µM	–
O=C(CCCCCCCc1ccccc1)N[C@H]1CCOC1=O	> 100 µM	–	> 100 µM	85 µM	–
O=C(CCCCCCCCc1ccccc1)N[C@H]1CCOC1=O	> 100 µM	–	> 100 µM	67 µM	–
O=C(CCCCCCCCCCc1ccccc1)CC(=O)N[C@H]1CCOC1=O	23 µM	Non-toxic	14 µM	2 µM	–
O=C(CCCCc1ccccc1)CC(=O)N[C@H]1CCOC1=O	> 100 µM	–	80 µM	83 µM	–
O=C(CC(=O)c1ccccc1)N[C@H]1CCOC1=O	> 100 µM	–	> 100 µM	> 100 µM	–
O=C(Cc1ccccc1)N[C@H]1CCOC1=O	> 100 µM	–	> 100 µM	> 100 µM	–
O=C(CC(=O)N[C@H]1CCOC1=O)Cc1ccccc1	> 100 µM	–	> 100 µM	> 100 µM	–
O=C(CCCCCc1ccccc1)N[C@H]1CCOC1=O	> 100 µM	–	> 100 µM	> 100 µM	–
O=C(CCCc1ccccc1)CC(=O)N[C@H]1CCOC1=O	> 100 µM	–	> 100 µM	> 100 µM	–
O=C(CCCCCCc1ccccc1)N[C@H]1CCOC1=O	> 100 µM	–	> 100 µM	> 100 µM	–
O=C(CCCCCCCCCc1ccccc1)CC(=O)N[C@@H]1CCOC1=O	> 100 µM	–	> 100 µM	> 100 µM	–
O=C(CCc1ccccc1)N[C@H]1CCOC1=O	> 100 µM	–	> 100 µM	> 100 µM	–
O=C(CCCCCCCCc1ccccc1)CC(=O)N[C@H]1CCOC1=O	11 µM	–	10 µM	4 µM	–
O=C(CCCCCCCCCCCc1ccccc1)N[C@H]1CCOC1=O	> 100 µM	–	> 100 µM	> 100 µM	–
O=C(CCCCCCCCCc1ccccc1)N[C@H]1CCOC1=O	> 100 µM	–	> 100 µM	75 µM	–
O=C(CCCCc1ccccc1)N[C@H]1CCOC1=O	> 100 µM	–	> 100 µM	> 100 µM	–
O=C(CCc1ccccc1)CC(=O)N[C@H]1CCOC1=O	> 100 µM	–	> 100 µM	> 100 µM	–
CCCCCCCCCC(=O)CC(=O)N[C@H]1CCOC1=O	34 µM	–	12 µM	5 µM	Toxic
